This note sets out measurements from ChEMBL document CHEMBL4014338, “Discovery of Small Molecules as Multi-Toll-like Receptor Agonists with Proinflammatory and Anticancer Activities” (J Med Chem, 2017).

Assay [1] concerns the target Toll-like receptor 3 (Homo sapiens) (UniProt O15455). Briefly: Agonist activity at human TLR3 expressed in HEK293 cells assessed as induction of NF-kB activation-mediated SEAP production at 25 uM after 24 hrs by HTS assay relative to control. The format is cell-based. Summed up: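 hTLR3 HEK293 SEAP reporter cells seeded at 5 × 10^4 cells/well for 24 h, exposed to 25 μM for 24 h. Supernatant SEAP detected with QUANTI-Blue (1 h, 37 °C, OD 620 nm). Activation normalized to untreated cells and expressed as fold change.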

The target in assay [2] is Toll-like receptor 2 (Homo sapiens, UniProt O60603). Briefly: Agonist activity at human TLR2 expressed in HEK293 cells assessed as induction of NF-kB activation-mediated SEAP production after 24 hrs by HTS assay. The format is cell-based. Summed up:
(§1)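 Stable HEK293 lines expressing a single hTLR plus a SEAP reporter, grown in DMEM/10% FBS with selective antibiotics. Seeded at 5 × 10^4 cells/well for 24 h at 37 °C, then treated 24 h. Supernatant mixed with QUANTI-Blue, 1 h at 37 °C, OD 620 nm. Cognate agonists: Pam3CSK4 (TLR2), poly I:C (TLR3), LPS (TLR4), FLA-BS (TLR5), R848 (TLR7). EC50 as mean ± SD.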

Assay [3] has as its target Toll-like receptor 4 (Homo sapiens, UniProt O00206). Kind of assay: Agonist activity at human TLR4 expressed in HEK293 cells assessed as induction of NF-kB activation-mediated SEAP production after 24 hrs by HTS assay. It is filed as cell-based. Summed up: as §1
Assay [4] concerns the target T1, Toll-like receptor 8 (Homo sapiens, UniProt Q9NR97).
T1 sequence (Q9NR97 whole entry): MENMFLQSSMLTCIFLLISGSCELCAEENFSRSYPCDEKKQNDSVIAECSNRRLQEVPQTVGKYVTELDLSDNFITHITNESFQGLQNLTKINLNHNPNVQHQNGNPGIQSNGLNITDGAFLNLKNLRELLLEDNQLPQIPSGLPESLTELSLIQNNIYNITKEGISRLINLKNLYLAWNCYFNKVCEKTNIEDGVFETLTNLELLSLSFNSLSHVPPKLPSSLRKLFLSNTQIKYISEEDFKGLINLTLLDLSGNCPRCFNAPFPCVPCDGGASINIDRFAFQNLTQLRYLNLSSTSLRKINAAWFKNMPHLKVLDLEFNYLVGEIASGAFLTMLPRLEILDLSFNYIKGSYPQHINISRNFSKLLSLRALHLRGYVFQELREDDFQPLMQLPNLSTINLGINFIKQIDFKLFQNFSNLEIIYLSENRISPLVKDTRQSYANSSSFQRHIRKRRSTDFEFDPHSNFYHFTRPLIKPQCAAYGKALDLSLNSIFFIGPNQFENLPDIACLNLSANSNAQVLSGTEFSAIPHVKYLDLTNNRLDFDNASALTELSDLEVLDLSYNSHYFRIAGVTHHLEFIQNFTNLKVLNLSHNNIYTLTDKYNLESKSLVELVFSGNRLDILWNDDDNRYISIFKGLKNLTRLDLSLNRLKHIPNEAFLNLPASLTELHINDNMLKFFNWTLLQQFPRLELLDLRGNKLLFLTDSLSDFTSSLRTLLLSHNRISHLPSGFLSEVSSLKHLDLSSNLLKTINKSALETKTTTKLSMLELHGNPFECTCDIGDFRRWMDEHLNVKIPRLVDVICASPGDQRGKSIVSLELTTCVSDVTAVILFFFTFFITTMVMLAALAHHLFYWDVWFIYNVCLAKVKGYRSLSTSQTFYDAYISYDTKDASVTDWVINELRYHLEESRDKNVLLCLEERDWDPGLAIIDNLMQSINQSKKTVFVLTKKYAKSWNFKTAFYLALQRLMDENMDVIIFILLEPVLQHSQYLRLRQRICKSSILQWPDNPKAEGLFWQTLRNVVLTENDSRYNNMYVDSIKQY
Briefly: Agonist activity at human TLR8 expressed in HEK293 cells assessed as induction of NF-kB activation-mediated SEAP production after 24 hrs by HTS assay. It is filed as cell-based. Summed up:
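HEK293 cells stably expressing human TLR8 or TLR9 plus an NF-κB-inducible SEAP reporter, seeded at 5 × 10^4 cells/well for 24 h, then treated for 24 h. Supernatant incubated with QUANTI-Blue at 37 °C for 1 h and OD read at 620 nm. Positive controls were R848 (TLR8) and ODN2006 (TLR9). EC50 reported as mean ± SD.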

In assay [5] the target is Toll-like receptor 3/8/9 (Homo sapiens) (UniProt O15455+Q9NR96+Q9NR97). Briefly: Agonist activity at TLR3/TLR8/TLR9 in human THP1 cells assessed as increase in TNFalpha mRNA level after 12 hrs by qRT-PCR method. The format is cell-based. Summed up: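 THP-1 cells (1.5 × 10^6/well) differentiated with PMA (20 nM) for 2 days, then 24 h in fresh RPMI 1640; nonadherent cells removed. Treated with indicated compound concentrations for 12 h, washed with PBS, and mRNA measured by qRT-PCR. Expressed as fold change versus untreated control, poly I:C (5 μg/mL) as reference. Mean ± SD of three independent experiments.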
Toll-like receptor 3/8/9 (Homo sapiens), sequence (O15455 whole entry, looked up, one chain of several): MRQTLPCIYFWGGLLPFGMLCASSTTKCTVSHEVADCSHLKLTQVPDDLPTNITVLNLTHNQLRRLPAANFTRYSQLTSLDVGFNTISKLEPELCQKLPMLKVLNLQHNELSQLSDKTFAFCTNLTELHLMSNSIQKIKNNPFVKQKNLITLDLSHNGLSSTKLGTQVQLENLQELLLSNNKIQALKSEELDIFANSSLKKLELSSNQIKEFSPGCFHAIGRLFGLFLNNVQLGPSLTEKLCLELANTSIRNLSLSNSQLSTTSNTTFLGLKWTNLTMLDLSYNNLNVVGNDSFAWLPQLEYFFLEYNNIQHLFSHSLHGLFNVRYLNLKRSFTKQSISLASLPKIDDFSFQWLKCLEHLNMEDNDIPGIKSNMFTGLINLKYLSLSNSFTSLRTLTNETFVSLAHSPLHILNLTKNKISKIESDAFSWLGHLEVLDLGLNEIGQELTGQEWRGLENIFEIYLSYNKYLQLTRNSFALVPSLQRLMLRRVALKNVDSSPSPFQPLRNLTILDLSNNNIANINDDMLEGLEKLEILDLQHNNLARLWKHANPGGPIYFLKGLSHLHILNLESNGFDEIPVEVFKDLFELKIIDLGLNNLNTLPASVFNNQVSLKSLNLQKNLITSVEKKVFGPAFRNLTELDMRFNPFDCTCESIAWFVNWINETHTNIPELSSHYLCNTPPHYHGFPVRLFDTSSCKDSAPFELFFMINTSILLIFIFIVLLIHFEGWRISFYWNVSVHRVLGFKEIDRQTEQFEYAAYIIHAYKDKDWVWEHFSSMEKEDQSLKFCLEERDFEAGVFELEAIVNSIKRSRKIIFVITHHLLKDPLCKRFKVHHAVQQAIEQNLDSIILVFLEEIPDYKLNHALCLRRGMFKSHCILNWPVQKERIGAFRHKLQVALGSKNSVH
Toll-like receptor 3/8/9 (Homo sapiens), sequence (Q9NR96 whole entry, looked up, one chain of several): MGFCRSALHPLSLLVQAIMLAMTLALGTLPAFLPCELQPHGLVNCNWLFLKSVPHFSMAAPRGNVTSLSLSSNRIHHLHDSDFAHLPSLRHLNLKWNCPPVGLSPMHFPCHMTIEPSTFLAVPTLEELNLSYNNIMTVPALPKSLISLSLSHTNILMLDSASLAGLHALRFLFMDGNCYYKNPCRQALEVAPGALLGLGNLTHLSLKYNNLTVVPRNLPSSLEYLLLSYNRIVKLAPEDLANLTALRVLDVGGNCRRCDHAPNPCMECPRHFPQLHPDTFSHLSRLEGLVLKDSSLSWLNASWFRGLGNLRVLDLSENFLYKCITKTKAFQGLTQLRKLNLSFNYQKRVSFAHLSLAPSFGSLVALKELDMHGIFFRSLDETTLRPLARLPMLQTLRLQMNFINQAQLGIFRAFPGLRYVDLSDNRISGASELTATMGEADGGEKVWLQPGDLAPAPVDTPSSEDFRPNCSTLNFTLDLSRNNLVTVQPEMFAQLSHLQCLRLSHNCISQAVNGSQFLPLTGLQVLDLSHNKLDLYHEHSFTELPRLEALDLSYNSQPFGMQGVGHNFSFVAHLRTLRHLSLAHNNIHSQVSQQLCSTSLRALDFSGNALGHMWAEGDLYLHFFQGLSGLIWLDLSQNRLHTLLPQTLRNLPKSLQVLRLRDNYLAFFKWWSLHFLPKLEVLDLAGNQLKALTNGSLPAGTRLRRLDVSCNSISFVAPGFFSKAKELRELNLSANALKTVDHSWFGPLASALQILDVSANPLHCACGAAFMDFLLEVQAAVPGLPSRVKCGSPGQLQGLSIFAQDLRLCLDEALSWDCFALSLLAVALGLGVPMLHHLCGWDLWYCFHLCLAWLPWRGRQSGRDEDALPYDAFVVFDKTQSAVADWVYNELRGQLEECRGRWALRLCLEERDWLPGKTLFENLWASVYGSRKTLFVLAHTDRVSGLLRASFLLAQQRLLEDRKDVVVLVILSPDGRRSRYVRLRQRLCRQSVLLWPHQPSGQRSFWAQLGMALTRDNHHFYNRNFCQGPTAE

Assay [6] deals with HeLa. Kind of assay: Antiproliferative activity against human HeLa cells after 48 hrs by WST1 assay. The format is functional, cell-based. Summed up:
(§2)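 Cells seeded at 5 × 10^3/well and left 24 h, then given a concentration series for 24, 48 or 72 h. WST-1 reagent added and incubated at 37 °C for 30 min–2 h until color change; absorbance 450 nm. Growth inhibition = (1 − [sample − background]/[control − background]) × 100. IC50 mean ± SD, three cell preparations.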
A general note: Tetrazolium dyes change colour on reduction, which living cells bring about.

For assay [7], the system named is HeLa. Briefly: Antiproliferative activity against human HeLa cells after 72 hrs by WST1 assay. The format is functional, cell-based. Summed up: as §2
The test system of assay [8] is HMEC. Briefly: Antiproliferative activity against HMEC after 48 hrs by WST1 assay. It is filed as cell-based. The conditions noted are these: Homo sapiens. Summed up:
as §2

Assay [9] concerns HeLa. Briefly: Cell cycle arrest in human HeLa cells assessed as accumulation at S phase at 10 uM after 24 hrs by propidium iodide staining based flow cytometry (reference value: 31%). The format is functional.
The test system of assay [10] is HeLa. Kind of assay: Cell cycle arrest in human HeLa cells assessed as accumulation at S phase at 20 uM after 24 hrs by propidium iodide staining based flow cytometry (reference value: 31%). It is filed as functional. For orientation: In flow cytometry, cells or beads pass a laser one at a time.
For assay [11], the system named is HeLa. Kind of assay: Cell cycle arrest in human HeLa cells assessed as accumulation at G2/M phase at 20 uM after 24 hrs by propidium iodide staining based flow cytometry (reference value: 17%). It is filed as functional.
Assay [12] has as its system HeLa. Kind of assay: Cell cycle arrest in human HeLa cells assessed as accumulation at G2/M phase at 30 uM after 24 hrs by propidium iodide staining based flow cytometry (reference value: 17%). The format is functional.
In assay [13] the test system is HeLa. Kind of assay: Cell cycle arrest in human HeLa cells assessed as accumulation at G0/G1 phase at 40 uM after 24 hrs by propidium iodide staining based flow cytometry (reference value: 52%). The format is functional.
Assay [14] concerns HeLa. Kind of assay: Cell cycle arrest in human HeLa cells assessed as accumulation at G2/M phase at 40 uM after 24 hrs by propidium iodide staining based flow cytometry (reference value: 17%). It is filed as functional.
For assay [15], the system named is HeLa. Kind of assay: Cell cycle arrest in human HeLa cells assessed as accumulation at S phase after 24 hrs by propidium iodide staining based flow cytometry. It is filed as functional.

Molecules are shown by their SMILES.

Toll-like receptor 4, sequence (O00206 whole entry): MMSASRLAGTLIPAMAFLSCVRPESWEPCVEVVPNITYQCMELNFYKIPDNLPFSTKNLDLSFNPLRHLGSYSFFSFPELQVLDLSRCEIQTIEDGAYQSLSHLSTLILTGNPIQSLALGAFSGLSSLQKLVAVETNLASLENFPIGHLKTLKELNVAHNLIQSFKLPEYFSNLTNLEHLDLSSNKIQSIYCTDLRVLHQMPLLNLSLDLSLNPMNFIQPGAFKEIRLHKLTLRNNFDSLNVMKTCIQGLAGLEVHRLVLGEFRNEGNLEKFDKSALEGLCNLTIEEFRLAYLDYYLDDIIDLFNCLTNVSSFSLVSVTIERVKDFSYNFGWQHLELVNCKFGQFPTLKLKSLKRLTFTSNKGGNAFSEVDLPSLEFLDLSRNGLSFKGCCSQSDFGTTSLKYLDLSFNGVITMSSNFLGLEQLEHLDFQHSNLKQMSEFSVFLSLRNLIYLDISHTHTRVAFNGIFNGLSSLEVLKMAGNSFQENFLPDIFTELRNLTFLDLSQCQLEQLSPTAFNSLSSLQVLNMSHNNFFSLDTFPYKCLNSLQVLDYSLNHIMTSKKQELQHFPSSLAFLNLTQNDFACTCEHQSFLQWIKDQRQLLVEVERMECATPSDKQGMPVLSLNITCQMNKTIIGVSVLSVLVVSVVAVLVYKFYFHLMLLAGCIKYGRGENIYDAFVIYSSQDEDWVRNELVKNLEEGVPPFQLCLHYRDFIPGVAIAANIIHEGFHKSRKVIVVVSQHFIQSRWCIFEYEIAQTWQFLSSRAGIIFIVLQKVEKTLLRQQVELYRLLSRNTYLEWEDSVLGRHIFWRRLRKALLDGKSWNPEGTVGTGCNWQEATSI
Toll-like receptor 3 (Homo sapiens), sequence (O15455 whole entry): as the sequence (O15455 whole entry, looked up, one chain of several) above
Toll-like receptor 2, sequence (O60603 whole entry): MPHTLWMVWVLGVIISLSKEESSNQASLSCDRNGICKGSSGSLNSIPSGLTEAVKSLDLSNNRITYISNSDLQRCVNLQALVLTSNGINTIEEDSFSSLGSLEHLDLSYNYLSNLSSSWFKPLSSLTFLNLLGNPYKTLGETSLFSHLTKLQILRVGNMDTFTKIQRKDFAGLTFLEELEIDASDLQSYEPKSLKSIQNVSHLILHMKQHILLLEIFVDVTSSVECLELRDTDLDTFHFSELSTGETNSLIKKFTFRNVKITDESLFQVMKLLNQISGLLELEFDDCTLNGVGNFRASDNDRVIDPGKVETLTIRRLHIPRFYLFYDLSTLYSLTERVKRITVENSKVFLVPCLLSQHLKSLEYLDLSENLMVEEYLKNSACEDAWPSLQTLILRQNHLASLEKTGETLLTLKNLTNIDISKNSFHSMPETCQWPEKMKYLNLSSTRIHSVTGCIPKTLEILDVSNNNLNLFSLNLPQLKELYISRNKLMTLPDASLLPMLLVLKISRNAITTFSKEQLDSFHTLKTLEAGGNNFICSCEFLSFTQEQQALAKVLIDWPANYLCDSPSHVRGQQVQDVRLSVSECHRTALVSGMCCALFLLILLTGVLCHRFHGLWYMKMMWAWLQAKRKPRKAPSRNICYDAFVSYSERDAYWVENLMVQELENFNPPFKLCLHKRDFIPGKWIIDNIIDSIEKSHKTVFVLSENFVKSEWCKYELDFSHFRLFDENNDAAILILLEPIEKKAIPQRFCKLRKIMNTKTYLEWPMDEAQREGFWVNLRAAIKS

For `O=[N+]([O-])c1ccc(COc2cc3c(cc2OCc2ccc([N+](=O)[O-])cc2)OC2(C=C3)CCOCC2)cc1`, the fold change (FC) in assay [1] was 13.9. The half-maximal effective concentration (EC50) was over 100 µM in assay [2], over 100 µM in assay [3] and 13.4 µM in assay [4]. In addition, the Activity result in [5] is “Dose-dependent effect”; in [6], “Dose-dependent effect”; in [7] it was “Dose-dependent effect”; in assay [9], 35%; in assay [10], 37%; in assay [11], 20%. Besides, the Activity in assay [12] is 20%; in [13], 40%; in [14], 19%; in assay [15], “Dose-dependent effect”. The IC50 in [6] was 15.8 µM; in [7] it was 2.71 µM; in assay [8], over 100 µM.

The term EC50 denotes the concentration at which the effect is half-maximal. For orientation: IC50 means the concentration needed to halve the response being measured. Read a low IC50 as inhibition by little substance.
